What all share (assay type): functional, cell-based
The test system of assay [1] is NIH3T3. Kind of assay: Induction of apoptosis in mouse NIH3T3 cells assessed as accumulation at subG1 phase at 0.5 ug/ml after 24 hrs by flow cytometry.
Assay [2] has as its system PC-3M. Briefly: Induction of apoptosis in human PC3M cells assessed as accumulation at subG1 phase at 0.5 ug/ml after 24 hrs by flow cytometry. The essentials: (§1)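 PC-3M cells at about 75% confluency were seeded at 2.5 × 10^5 cells/well and left to reattach overnight at 37 °C in 5% CO2. They were then treated for 24 h in RPMI 1640 with 10% FBS, penicillin 100 IU/mL, streptomycin 50 µg/mL and Glutamax 2 mM. Controls were 0.1% DMSO (negative) and 0.5 µg/mL nocodazole (positive). Floating and adherent cells were pooled, PBS-washed, stained for DNA content with Guava cell cycle reagent, and scored as % sub-G1 by flow cytometry.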
In general terms: A flow cytometer gives signals particle by particle.

Assay [3] can be described thus: Antiproliferative activity against human PC3M cells by MTT assay. To be noted: PC-3M. The method, boiled down: (§2)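 Cells were exposed to serial dilutions of DMSO-dissolved samples for 72 h in RPMI 1640 with 10% fetal bovine serum and glutamax. Viability was read by the tetrazolium (MTT) colorimetric assay as inhibition of proliferation.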
In general terms: Tetrazolium dyes change colour on reduction, which living cells bring about.

The subject of another assay is NCI-H460. Briefly: Antiproliferative activity against human NCI-H460 cells by MTT assay. The method, boiled down:
as §2

The next assay relates to MCF7. Briefly: Antiproliferative activity against human MCF7 cells by MTT assay. The essentials:
as §2

A further assay has as its system SF-268. Briefly: Antiproliferative activity against human SF268 cells by MTT assay. The essentials:
as §2

In assay [4] the test system is PC-3M. Briefly: Induction of apoptosis in human PC3M cells assessed as accumulation at subG1 phase at 2.5 to 10 uM after 24 hrs by flow cytometry. The essentials: as §1
Assay [5] concerns NIH3T3. Briefly: Induction of apoptosis in mouse NIH3T3 cells assessed as accumulation at subG1 phase at 2.5 to 10 uM after 24 hrs by flow cytometry.
In the next assay the test system is MIA PaCa-2. Kind of assay: Antiproliferative activity against human MIAPaCa2 cells by MTT assay. The method, boiled down:
as §2

Molecules are shown by their SMILES. Activity calls are given as the source filed them. The calls are words filed in the database; no cut-off is given here.

Consider `COC(=O)Nc1nc2cc(C(=O)c3cccs3)ccc2[nH]1`, for which the outcome in the assay on NIH3T3 [1] and in the assay with PC-3M [2] was Active.

The IC50 is the concentration needed to halve the response being measured. Lower therefore signals greater potency. In the case of `COc1cccc2c1C(=O)c1c(O)c3c(c(O)c1C2=O)C[C@@](O)(C(=O)CO)C[C@@H]3O[C@H]1C[C@H](N)[C@H](O)[C@H](C)O1` [DOXORUBICIN], the half-inhibitory concentration (IC50) turned out to be 1110 nM in [3] and 10 nM with NCI-H460.

Turning to `C=C1CC[C@H]2C(C)(C)CCC[C@]2(C)[C@H]1CC1=C(O)C(=O)C(CO)=CC1=O` [TAURANIN], the IC50 was 1500 nM in the assay with MCF7; 1800 nM in the assay on SF-268; 3500 nM in assay [3]; 4300 nM in the assay with NCI-H460; 2800 nM with MIA PaCa-2. The result in the assay with PC-3M [4] and with NIH3T3 [5] was Active.
